Source: PubChem (The Scripps Research Institute Molecular Screening Center)
The list is not random: actives were taken first. Their share in the collection is about 1.9%.
M4 ag = human M4 muscarinic receptor agonists, primary screen, CHO-K1 cells, Fluo-8 calcium fluorescence. Muscarinic acetylcholine receptor M4 (Homo sapiens), P08173. AID 624127, 2012. 360,000 tested, 0.14% active. activation, % at 3 µM. CHO-K1 hM4/Gqi5; vehicle 0%, full acetylcholine response 100%;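 active means activation above the run mean over all test wells plus 3 SD, cut at about 32% in these data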;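 further: peak over basal fluorescence ratio per well then scaled between controls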
M5 ag = human M5 muscarinic receptor agonists, primary screen, CHO-K1 cells, Fluo-8 calcium fluorescence. 360,000 tested, 0.19% active. Muscarinic acetylcholine receptor M5 (Homo sapiens), P08912. activation, % at 3 µM. CHO-K1 hM5 cells; 0% DMSO wells, 100% maximal acetylcholine response;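 active means activation above the run's mean over test compounds plus 3 SD, cut at about 23% in these data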;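 further: signal is peak over basal fluorescence ratio across the kinetic read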
Target sequence (P08912 whole entry, looked up): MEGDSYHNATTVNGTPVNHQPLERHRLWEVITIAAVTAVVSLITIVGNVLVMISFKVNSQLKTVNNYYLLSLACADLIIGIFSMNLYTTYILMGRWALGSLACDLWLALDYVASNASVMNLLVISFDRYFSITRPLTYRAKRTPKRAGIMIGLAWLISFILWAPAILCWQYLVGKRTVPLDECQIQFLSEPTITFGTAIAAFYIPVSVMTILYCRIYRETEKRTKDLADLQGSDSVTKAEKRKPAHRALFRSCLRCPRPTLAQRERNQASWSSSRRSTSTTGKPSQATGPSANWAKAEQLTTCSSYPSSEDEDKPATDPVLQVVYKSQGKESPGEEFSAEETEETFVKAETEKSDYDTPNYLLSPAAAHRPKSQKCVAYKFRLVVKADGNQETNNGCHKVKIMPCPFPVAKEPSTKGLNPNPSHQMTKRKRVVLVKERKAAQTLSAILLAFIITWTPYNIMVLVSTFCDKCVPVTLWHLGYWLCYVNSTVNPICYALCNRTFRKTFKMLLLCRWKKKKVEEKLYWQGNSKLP
CHRM5 PAM = human M5 muscarinic receptor positive allosteric modulators, primary screen, CHO-K1 cells, Fluo-8 calcium fluorescence. Muscarinic acetylcholine receptor M5 (Homo sapiens), P08912. CHO-K1 hM5, ACh EC20 PAM; 0% = ACh EC20, 100% = ACh EC100. activation, % at 3 µM. 360,000 tested, 0.3% active. AID 624038, 2012;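 active means activation above the run cutoff, the mean activation of all test compounds plus 3 SD, cut at about 18% in these data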
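System: CHO-K1 hM5 cells. Reagent: acetylcholine, EC20 level. Compound dosing: single dose, 3 µM nominal final test concentration. Timing: Post-acetylcholine fluorescence recording 140 s. Detection: Fluo-8 calcium fluorescence. Read-out: % activation, ACh-normalized. Benchmarks: ACh EC20 and EC100 wells. Repeats: singlicate, one well per test compound.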
CHRM5 antagonist = human M5 muscarinic receptor antagonists, primary screen, CHO cells, Fluo-8 calcium fluorescence | Muscarinic acetylcholine receptor M5 (Homo sapiens), P08912 | CHO-hM5 cells, ACh EC80 | inhibition, % at 3 µM | 360,000 tested, 0.59% active | AID 624040, 2012;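 active means inhibition above a per-plate cutoff, the mean of that plate's test compounds plus 3 SD, cut at about 27% in these data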
CHRM4 antagonist = human M4 muscarinic receptor antagonists, primary screen, CHO cells, Fluo-8 calcium fluorescence | Muscarinic acetylcholine receptor M4 (Homo sapiens), P08173 | CHO-hM4 cells, ACh EC80 | inhibition, % at 3 µM | 360,000 tested, 0.73% active | AID 624125, 2012;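 active means inhibition above its plate's cutoff, the mean inhibition of sample wells plus 3 SD, cut at about 27% in these data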
CHRM4 PAM = human M4 muscarinic receptor positive allosteric modulators, primary screen, CHO-K1 cells, Fluo-8 calcium fluorescence. activation, % at 3 µM. 360,000 tested, 0.4% active. CHO-K1 hM4/Gqi5, ACh EC20; 0% = ACh EC20, 100% = maximal ACh. AID 624126, 2012. Muscarinic acetylcholine receptor M4 (Homo sapiens), P08173;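 active means activation above its plate's cutoff, the mean activation of sample wells plus 3 SD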
Hits are given with their value; n = inactive.

SMILES | M4 ag | M5 ag | CHRM5 PAM | CHRM5 antagonist | CHRM4 antagonist | CHRM4 PAM
Cc1ccc([C@@H]2CC=C(C(=O)O)[C@H](c3ccc(Cl)cc3)N2S(=O)(=O)c2ccccc2C)cc1 | n | n | n | n | n | n
COc1cc(/C=C2/C(=O)CNC2=O)ccc1O | n | n | n | n | n | n
COC(=O)c1cc(C(=O)c2cccc(Cl)c2Cl)cn1C | n | n | n | n | n | n
O=C(Nc1ccc2c(c1)OCCO2)C(c1ccnc2ccccc12)N1CCN(c2ccc(C(F)(F)F)cn2)CC1 (stereo not drawn) | n | n | n | n | n | n
O=C(Nc1ccc(F)cc1)Nc1ccccc1NS(=O)(=O)c1cccs1 | n | n | n | n | n | n
COCCNC(=O)c1cc2c(c(-c3cccc(-c4cc5ccccc5o4)c3)n1)[C@@H](CCO)N(S(=O)C(C)(C)C)C2 (stereo partly drawn) | n | n | n | n | n | n
Cc1ccc(NC(=S)NCCc2ccccc2)c(C)c1 | n | n | n | n | n | n
COc1ccc(N2CCN(C(=O)c3cccn4c(=O)c5ccccc5nc34)CC2)cc1 | n | n | n | n | n | n
Cc1[nH]n(-c2ccccc2)c(=O)c1/C=N/NC(=O)c1ccc(O)cc1O | n | n | n | n | n | n
O=C(c1ccc(-c2cc(Cl)ccc2Cl)o1)N1CCOCC1 | n | n | 19 | n | n | n
CC(=O)NCCCc1nc2ccccc2n1Cc1ccccc1C | n | n | n | n | 27 | n
COCCNC(=O)C1(C)CCCN(C(=O)c2cccc(Cl)c2)C1 (stereo not drawn) | n | n | n | n | n | n
COc1cc(Cl)ccc1OCc1cc(C(=O)N2CCCCCC2)no1 | n | n | n | n | n | n
COc1ccc(-c2nc3ccccn3c2NC2CCCCC2)cc1SC1CCCCC1 | n | n | n | n | 28 | n
CCCCCCC(=O)NNC(=O)CC(=O)Nc1ccccc1C(=O)O | n | n | n | n | n | 46
COCCN1Cc2cccc(C(=O)Nc3c(C)cc(C)cc3C)c2C1=O | n | n | 37 | n | n | n
O=C1c2ccccc2CN1C(CO)Cc1ccccc1 (stereo not drawn) | n | n | n | n | n | n
CSc1nc(SCCN(C)C)c2c3c(sc2n1)COC(C)(C)C3 | 51.8 | n | n | n | n | n
CN1CCCC1CCOC(C)(c1ccccc1)c1ccc(Cl)cc1 (stereo not drawn) | n | n | n | 98 | 98 | n
CC[C@]12c3[nH]c4ccc(OC)cc4c3CCN1C(=O)C(CC(=O)NC(C)(C)C)C[C@@H]2C(=O)N1CCN(C(=O)c2ccco2)CC1 (stereo partly drawn) | n | n | n | n | n | n
COC(=O)c1ccc(S(=O)(=O)N2CCN(CCO)CC2)n1C | n | n | 25 | n | n | n
CCOc1ccc(Nc2nc3ccccc3n2C)cc1 | n | n | n | n | n | n
O=C(CCc1ccccc1)NC(NC(=S)Nc1cccc(Cl)c1)C(Cl)(Cl)Cl (stereo not drawn) | n | n | n | 34 | n | n
Cn1c(=O)c2c(nc(SCCN3CCCCC3)n2Cc2ccccc2)n(C)c1=O | n | n | n | n | 28 | n
CN(Cc1ccccc1)C1=CC(=[N+]2CCCCC2)CC(C)(C)C1 | n | n | n | n | 54 | n
SMILES | M4 ag | M5 ag | CHRM5 PAM | CHRM5 antagonist | CHRM4 antagonist | CHRM4 PAM
COc1ccc2c(c1OC)OCC2C (stereo not drawn) | n | n | n | n | n | n
CSCC[C@H](NS(=O)(=O)c1ccc(C(C)=O)cc1)c1nnc2ccccn12 | n | n | n | n | n | n
COc1cc(NC(=O)C2CCC(CNS(=O)(=O)c3csc(C(N)=O)c3)CC2)cc(OC)c1 (stereo not drawn) | n | n | n | n | n | n
COC(=O)c1ccc(/C=C/c2c(-c3ccc(OC)cc3)oc3ccccc23)cc1 | n | n | n | n | n | 25.8
Cc1ccc(C(=O)N2CCCC(N3CCN(c4ccccc4C)CC3)C2)c(=O)[nH]1 (stereo not drawn) | n | n | n | n | n | n
C=CCNC(=O)CN1C2CCCC1CC(NC(=O)c1ccccc1C)C2 (stereo not drawn) | n | n | n | n | n | n
COC[C@H]1CCCN1[C@H]1CS(=O)(=O)N[C@@H]1COCc1ccccc1 | n | n | n | n | n | n
CCOC(=O)c1ccc(NC(=S)N2CCC(O)CC2)cc1 | n | n | n | n | n | n
COc1ccc([C@@H]2CC=C(C(=O)O)[C@H](c3ccccc3F)N2S(=O)(=O)c2ccccc2C)cc1 | n | n | 20 | n | n | n
CCCS(=O)(=O)NC(=O)C1(C)CCN(C(=O)c2cccc(C)c2C)C1 (stereo not drawn) | n | n | n | n | n | 19
COc1cccc(NC(=O)c2nc(S(C)(=O)=O)ncc2Cl)c1 | n | n | n | n | 36.0 | n
Cc1ccc(Oc2ncccc2CO)cc1 | n | n | n | n | n | 26
C=CCC[C@H](Cc1ccc(F)cc1)C(=O)OC[C@H](Cc1c[nH]c2ccccc12)NC(=O)[C@H](CC=C)CC(=O)NCCO | n | n | n | n | 30 | n
COc1cc(-c2cc3nc(NCc4ccco4)ccn3n2)cc(OC)c1OC | n | n | n | n | n | n
O=C(c1cnn2c(C(F)F)cc(C3CC3)nc12)N1CCc2ccccc2C1 | n | n | n | n | n | n
Cc1ccc(S(=O)(=O)c2nnn3c2nc(NC2CCN(Cc4ccccc4)CC2)c2ccccc23)cc1C | n | n | n | n | 43 | n
COc1cc(C)nc(N(C)C(C)=O)n1 | n | n | n | n | n | n
O=C1NC[C@H](Cc2ccccc2)N(C[C@@H]2CCCN2C[C@H](Cc2ccccc2)N2C[C@H](Cc3ccc(O)cc3)N(CCc3ccccc3)C(=O)C2=O)C1=O | n | n | n | n | n | n
O=C(CNC(=O)c1cccs1)c1ccc(Br)cc1 | n | n | n | n | n | n
CC(=O)n1c(-c2ccccc2)c(-c2ccccc2)n(C)c1=O | n | n | n | n | n | n
C1=CN2CCC1C(c1ccccc1)C2 (stereo not drawn) | n | n | n | 74 | 36 | n
CCCSc1nc(NCc2ccco2)c2c3c(sc2n1)COC(C)(C)C3 | n | n | n | n | n | 43.2
CCOP(=O)(OCC)C(Nc1ccccc1)c1cccnc1 (stereo not drawn) | n | n | n | n | n | n
O=C(NCc1ccncc1)c1cccc(Cn2cc(Br)cn2)c1 | n | n | n | n | 81.5 | n
O=c1cc(O)c2c(=O)[nH]c(=O)n(-c3ccccc3)c2[nH]1 | n | n | n | n | n | 16
